From ChEMBL document CHEMBL1143032, “The concise synthesis of chalcone, indanone and indenone analogues of combretastatin A4” (Bioorg Med Chem, 2007)

Assays:
CA46 = experiment: Growth inhibition of CA46 cells; type: functional; details: Homo sapiens
[1] = Inhibition of bovine brain tubulin polymerization; parameters: species or system Bos taurus
Summary of the method: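 Tubulin assembly assay. The parameter measured was inhibition of the extent of assembly.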

MCF7 = experiment: Growth inhibition of MCF7 cells after 48 hrs; type: functional; details: Homo sapiens, MCF7, 48 h

Compound	IC50 [1] [nM]	GI50 (MCF7) [nM]	GI50 (CA46) [nM]
COc1ccc(-c2[nH]c3cc(OC)ccc3c2C(=O)c2cc(OC)c(OC)c(OC)c2)cc1			45
COc1ccc(C2=C(C(=O)c3cc(OC)c(OC)c(OC)c3)C(=O)c3cc(OC)c(OC)c(OC)c32)cc1O	20000		
COc1ccc(C2=C(C(=O)c3cc(OC)c(O)c(OC)c3)c3cc(O)c(OC)cc3C2=O)cc1O	36000		

Now from value to compound, other results behind:

IC50 [1] [nM]	GI50 (MCF7) [nM]	Compound	GI50 (CA46) [nM]
6600	> 1000	COc1ccc(/C=C(\C(=O)c2cc(OC)c(OC)c(OC)c2)c2ccc(OC)cc2)cc1	
2500	> 1000	COc1ccc(/C=C(/C(=O)c2cc(OC)c(OC)c(OC)c2)c2ccc(OC)cc2)cc1	
	26	COc1ccc(/C=C\c2cc(OC)c(OC)c(OC)c2)cc1O [COMBRETASTATIN A4]	
